High-throughput results deposited in PubChem by several laboratories.
Shown is part of a subset that was picked to be rich in hits.
CHOP UPR activ: activators of apoptotic CHOP UPR arm, primary screen, cell-based, CHO-CHOP luciferase reporter, luminescence, uHTS | UPR activation; percent of tunicamycin response over DMSO baseline | activation, % at 10 µM | hit rate 0.34% among 330,000 | AID 449763, 2010;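 active means at 10 µM dose, activation of 40% or more, normalized to positive control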
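Assay system: CHO-CHOP cells, stable luciferase reporter of PERK-eIF2a-CHOP signalling / Buffer or medium: F12 plus 10% serum / Compound dosing: one dose, 10 µM in 0.5% DMSO / Times: 6 h compound treatment, 37 °C / Technique: luciferase luminescence / Read-out: % reporter activation, DMSO baseline versus tunicamycin full activation / Benchmarks: tunicamycin and DMSO controls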
UPR XBP1 act: activators of adaptive XBP1 UPR arm, primary screen, cell-based, CHO-XBP1 luciferase reporter, luminescence, uHTS. hit rate 0.33% among 330,000. IRE1-XBP1 UPR activation; percent of tunicamycin response, DMSO as zero. activation, % at 20 µM. AID 463104, 2010;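 active means versus positive control, 20 µM dose yields 30% or more activation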
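assay system = CHO-XBP1 luciferase reporter cells | amount = 1000 cells/well | buffer or medium = F12 plus 10% FBS | compound dosing = single point, 20 µM final compound, 1% DMSO | incubation = 16-18 h cell attachment at 37 °C, then 6 h compound exposure | detection = Steady-Glo luminescence read | controls = tunicamycin 10 µg/mL and vehicle-only wells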
CHOP inhibitor: inhibitors of CHOP promoter induction, primary screen, cell-based, unfolded protein response, luciferase reporter; CHO-K1 CHOP-promoter luciferase, tunicamycin-induced, 15-18 h; inhibition, % at 10 µM; hit rate 3.8% among 220,000; AID 2732, 2010;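 active means compounds that reduced the stress-induced luciferase reporter signal by more than about 70% of percent inhibition, limit read from the data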
Tb MetRS inh: T. brucei MetRS inhibitors, primary screen, biochemical, luminescence | methionyl-tRNA synthetase (Trypanosoma brucei brucei) | purified T. brucei MetRS, ATP depletion, Kinase-Glo luminescence | inhibition, % at 11.9 µM | hit rate 0.4% among 360,000;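 active means inhibition above a per-plate cutoff of the control wells' mean inhibition plus 3 SD, cut at about 5.5% in these data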
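Test system: purified T. brucei MetRS enzyme. Also added: ATP, methionine and E. coli bulk tRNA substrates. Compound: 11.9 µM single point. Schedule: 15 min enzyme-compound preincubation, 2 h reaction, 10 min detection, 25 °C. Signal: luciferase luminescence of residual ATP, Kinase-Glo. Evaluation: percent inhibition versus plate control medians. Controls: DMSO wells, low control.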
V-ATPase pH: regulators of yeast V-ATPase proton pumping, primary screen, pHLuorin cytosolic pH fluorescence; S. cerevisiae; response, % at 10 µM; hit rate 0.37% among 350,000; AID 504577, 2011; in the data active means response mostly above about 7.3%, no sharp cut-off; inactive means mostly below about 5.4%; further: actives read high
VATPase regulator: yeast V-ATPase proton pumping modulators, confirmation, S. cerevisiae, pH-sensitive GFP, second cherry-pick; shares compounds with V-ATPase pH; S. cerevisiae pHLuorin cytosolic pH, V-ATPase proton transport; response, % at 10 µM; hit rate 2% among 980; in the data active means response above about 24%
A number is an active result; – = inactive; · = no result given.

SMILES | CHOP UPR activ | UPR XBP1 act | CHOP inhibitor | Tb MetRS inh | V-ATPase pH | VATPase regulator
O=c1c(C=Nc2ccc(Cl)cc2)c[nH]n1-c1cccc(Cl)n1 | – | – | 83 | – | 11 | –
O=C(Cn1c(NCCCO)nc2ccccc21)c1ccc([N+](=O)[O-])cc1 | – | – | · | – | – | ·
COc1ccc(OC)c2[nH]c(C(=O)N/N=C/c3ccccc3O)cc12 | – | – | · | – | – | ·
CC1=NN(c2nc(N)nc(/C(C#N)=C/c3ccc([N+](=O)[O-])o3)n2)C(C)(C)C1 | · | · | · | – | 48 | –
CS(=O)(=O)N(CC(=O)N1CCCC1)C1CCCCC1 | · | · | · | – | – | ·
Cc1cnc(NC(=O)c2sc3ccccc3c2Cl)s1 | – | – | – | – | – | ·
OC1C2COC(O2)C2OC(c3ccccc3)OC12 (stereo not drawn) | · | · | · | – | · | ·
CSc1nccc(N2CCN(c3ccc(F)cc3)CC2)n1 | – | – | – | – | 11 | –
O=C(CCn1c(=O)[nH]c2ccsc2c1=O)NCc1ccc(F)cc1 | – | – | – | – | – | ·
COc1ccc(C(=O)N/C(=C/c2cccs2)c2nc3ccccc3[nH]2)cc1OC | – | – | – | – | – | ·
CCN(CC)S(=O)(=O)c1ccc(C)c(C)c1 | – | – | – | – | – | ·
Cc1ccc(N(C)C(=O)CN(C)S(=O)(=O)c2ccc3c(c2)n(C)c(=O)c(=O)n3C)cc1 | – | – | · | – | – | ·
O=C1CC(c2ccccc2)CC(O)=C1C=Nc1ccccc1Cl (stereo not drawn) | – | – | – | – | – | ·
Cc1c(-n2c(SCC(=O)O)nnc2-c2ccccc2Br)c(=O)n(-c2ccccc2)n1C | – | – | – | – | 7.1 | –
O=C(Nc1cccc(C(F)(F)F)c1)Nc1ccon1 | – | – | · | – | – | ·
O=C1CSC(c2ccccc2[N+](=O)[O-])N1c1cccc(F)c1 (stereo not drawn) | – | – | – | – | 8.3 | –
CSc1nc(N)c2ncn([C@@H]3O[C@H](COP(=O)(O)OP(=O)(O)O)[C@H](O)C3O)c2n1 (stereo partly drawn) | · | · | – | · | · | ·
O=C(N/N=C/c1cccc([N+](=O)[O-])c1)c1ccc(CN2CCOCC2)cc1 | – | – | – | – | 14 | –
CCCCCOc1ccc(C(C)(O)C(CN2CCOCC2)c2ccccc2)cc1 (stereo not drawn) | – | – | · | – | 14 | –
O=C(CCl)N=c1sccn1Cc1ccccc1Cl | – | – | – | – | – | ·
CCN(C(=S)Nc1ccc(Oc2ccccc2)cc1)c1ccccc1 | – | – | – | – | – | ·
O=[N+]([O-])c1ccc(F)cc1OCc1nc(-c2cccs2)no1 | · | · | – | – | 15 | –
CC(C)c1ccc(NC(=O)c2ccc(NC3=NC4CS(=O)(=O)CC4S3)cc2)cc1 (stereo not drawn) | – | – | · | – | – | ·
Cc1ccc(NC(=O)c2cc(C)on2)cc1 | – | – | – | – | 6.9 | –
CC1CCCC(NC(=O)COC(=O)[C@@H](NC(=O)c2ccc(F)cc2)C(C)C)C1C (stereo partly drawn) | – | – | · | – | – | ·
SMILES | CHOP UPR activ | UPR XBP1 act | CHOP inhibitor | Tb MetRS inh | V-ATPase pH | VATPase regulator
CCC1(CC)NC(=O)N(CC(=O)Nc2ccc(S(=O)(=O)N3CCOCC3)cc2)C1=O | – | – | – | – | – | ·
CN(C)c1ccc(C=C2C=Cc3ccccc32)cc1 | · | · | · | – | 12 | –
Cc1ccc(CN2CCNC(=O)C2CC(=O)N(C)CCc2ccccc2)cc1 (stereo not drawn) | – | – | – | – | 11 | –
CC1Cc2ccccc2N1S(=O)(=O)c1cccc(C(=O)NCCCn2ccnc2)c1 (stereo not drawn) | – | – | – | – | 10 | –
Cc1ccccc1C(=O)Nc1ccnn1C1CCN(C(=O)c2cnsn2)CC1 | – | – | · | – | – | ·
CC(=O)c1cccc(NS(=O)(=O)N2CCCCC2)c1 | – | – | – | – | 16 | –
CCOc1ccccc1N(CC(=O)NC1CCCC1)C(=O)CNC(=O)c1cccs1 | – | – | · | – | – | ·
CCOC(=O)COn1c(=O)c[n+]([O-])c2ccccc21 | – | – | – | – | 15 | –
CC(=O)NC(=Cc1ccccc1)C(=O)N1CCCC1C(=O)O (stereo not drawn) | · | · | · | – | – | ·
Cc1ccc(-c2csc3ncnc(SCC(=O)c4ccc5c(c4)OCCO5)c23)cc1 | – | – | – | – | – | ·
CC(c1ccccc1)C1C(C#N)=C(N)OC2=C1C(=O)CC(C)(C)C2 (stereo not drawn) | – | – | – | – | 11 | –
Cc1cc(C)c2c(N)c3cccc(C)c3nc2n1 | · | · | – | – | – | ·
O=C(NN=C1CCCCCCC1)c1ccc(F)cc1 | – | – | – | – | – | –
N#CC1=C(N)N(c2ccccc2)C2=C(C(=O)CCC2)C1c1ccsc1 (stereo not drawn) | – | – | – | – | 10 | –
Cc1cc(NC(=O)c2cc(-c3ccc(Br)cc3)on2)no1 | – | – | – | – | 10 | –
COc1ccc(NC2=NCC(Cc3ccc(Br)cc3)S2)cc1 (stereo not drawn) | – | – | – | – | – | ·
COn1c(SCc2cccc(Cl)c2)nc2ccccc2c1=O | – | – | – | – | 15 | –
CC1CCN(S(=O)(=O)c2cc(C(=O)N3CCN(c4ccccc4)CC3)ccc2Br)CC1 | · | · | · | – | – | ·
CCOC(=O)Nc1c2ccccc2nc2ccccc12 | – | – | – | – | – | –
CC1CCCC(NC(=S)Nc2cccc(S(=O)(=O)N(C)C)c2)C1C (stereo not drawn) | – | – | – | – | 8.2 | –
COc1ccccc1NC(=O)c1ccc(COc2ccccc2OC)cc1 | – | – | · | – | 10 | –
CC(=O)Nc1ccc(NC(=O)Cn2nc([N+](=O)[O-])c(Br)c2C)cc1 | – | – | – | – | – | ·
CN(C)CC/C=C1/c2ccc(F)cc2Sc2ccc(Cl)cc21 | – | – | · | – | – | ·
Cc1ccccc1CSCCNC(=S)Nc1ccccc1 | – | – | – | – | – | ·
COc1cc(CNCc2ccc(OC)c(OC)c2OC)cc(OC)c1 | – | – | – | – | 12 | –
Cc1cc(C)c(NC(=O)CSc2ccc(-c3ccccn3)nn2)c(C)c1 | – | – | · | – | 11 | –
O=C(CN1CCN(c2ccccc2)CC1)N1N=CCC1c1ccccc1 (stereo not drawn) | – | – | – | – | 24 | –
Cc1ccc2nc(NC(=O)Cc3cccs3)sc2c1 | – | – | – | – | – | ·
COCCNC(=O)c1ccccc1NC(=O)c1ccc(OC)c(OC)c1 | – | – | – | – | 11 | –
CCOC(=O)C1CCCN(C(=O)c2cncc(Br)c2)CC1 (stereo not drawn) | · | · | · | – | · | ·
